Legend:
[1] = Cytotoxicity against human KB cells assessed as inhibition of cell proliferation at 10 uM after 72 hrs by cell titer 96 aqueous one solution based assay; format: functional
How it was run: (§1)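 KB cells in D-MEM with 10% FCS and antibiotics/fungizone under 5% CO2. 600 cells/well treated 24 h after seeding, 1% DMSO final, against DMSO controls. After 72 h, CellTiter 96 AQueous One for 3 h at 37 °C, absorbance 490 nm. Inhibition = [1 − (OD490 treated/OD490 control)] × 100, triplicate; mean ± SE.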

[2] = Cytotoxicity against human KB cells assessed as inhibition of cell proliferation at 1 uM after 72 hrs by cell titer 96 aqueous one solution based assay; format: functional; how it was run: as §1
[3] = Antiproliferative activity against human KB cells after 72 hrs by cell titer 96 aqueous one solution based assay; format: functional
How it was run: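 KB cells (NCI origin) in D-MEM with 10% fetal calf serum, penicillin, streptomycin and fungizone under 5% CO2. 600 cells/well, dosed 24 h after plating from DMSO stocks (1% DMSO final; DMSO-only controls). 72 h exposure, then CellTiter 96 AQueous One for 3 h at 37 °C, A490. IC50 (50% inhibition) from 5 nM–100 μM in separate duplicate experiments.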

[4] = Antiproliferative activity against human HCT116 cells after 72 hrs by cell titer 96 aqueous one solution based assay; format: functional; conditions: HCT-116, 72 h
[5] = Antiproliferative activity against human HL60 cells after 72 hrs by cell titer 96 aqueous one solution based assay; format: functional; conditions: HL-60, 72 h
[6] = Antiproliferative activity against human MRC5 cells after 72 hrs by cell titer 96 aqueous one solution based assay; conditions: MRC5, 72 h
[7] = Antiproliferative activity against human HCT116 cells at 1 to 10 uM after 72 hrs by cell titer 96 aqueous one solution based assay relative to control; format: functional, HCT-116
[8] = Antiproliferative activity against human HL60 cells at 1 to 10 uM after 72 hrs by cell titer 96 aqueous one solution based assay relative to control; format: functional, HL-60
[9] = Antiproliferative activity against human MRC5 cells at 1 to 10 uM after 72 hrs by cell titer 96 aqueous one solution based assay relative to control; conditions: mrc5, 72 h
[10] = Antiproliferative activity against mouse B16F10 cells after 72 hrs by neutral red staining based assay; format: functional, cell-based; conditions: B16-F10, 72 h
How it was run: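 Murine B16F10 (ATCC) in DMEM with pyruvate, 10% FBS, 2% glutamine, 1% pen-strep, 37 °C, 5% CO2. 20 000 cells/well dosed 24 h later (1% DMSO final). After 72 h, PBS rinse, neutral red 40 μg/mL for 3 h at 37 °C, destain with acetic acid/EtOH/H2O 1:50:49 for 30 min at RT, A540. IC50 over 10 ng/mL–10 μg/mL, separate duplicates.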

[11] = Antiproliferative activity against mouse B16F10 cells at 1 to 10 uM after 72 hrs by neutral red staining based assay relative to control; format: functional, B16-F10
How it was run: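 B16F10 cells in supplemented DMEM at 37 °C, 5% CO2, 20 000/well, treated 24 h after plating with 1% DMSO final. After 72 h exposure, neutral red uptake (40 μg/mL, 3 h, 37 °C), acid-ethanol destain, absorbance 540 nm. Inhibition = [1 − (OD540 treated/OD540 control)] × 100 from triplicate experiments.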

[12] = Antiproliferative activity against human MDA435 cells after 72 hrs by cell titer 96 aqueous one solution based assay; format: functional; conditions: MDA-MB-435, 72 h
[13] = Antiproliferative activity against human MDA435 cells at 1 to 10 uM after 72 hrs by cell titer 96 aqueous one solution based assay relative to control; format: functional, MDA-MB-435

Compound | inhibition at 10 µM [1] [%] | inhibition at 1 µM [2] [%] | IC50 [3] [nM] | IC50 [4] [µM] | IC50 [5] [µM] | IC50 [6] [µM] | Activity [7] [%] | Activity [8] [%] | Activity [9] [%] | IC50 [10] [nM] | Activity [11] [%] | IC50 [12] [nM] | Activity [13] [%]
CC[C@H]1C=CCC[C@@]2(C[C@@H]3CC[C@@H]4C[C@]5(CCC[C@@H](C)O5)NC(=[N+]43)N2)O1 | 84 | 0 | – | – | – | – | – | – | – | – | – | – | –
CC[C@H]1C=CCC[C@@]2(C[C@@H]3CC[C@@H]4[C@H](C(=O)OCCCCCCCCCCCCCCCC(=O)O)[C@]5(CCC[C@@H](C)O5)NC(=[N+]34)N2)O1 | 97 | 85 | 500 to 600 | – | – | – | – | – | – | – | – | – | –
CCCCCCC[C@@H]1N=C(N)N2CCCC2=C1C(=O)OCCCCNC(=N)N | 100 | 80 | 100 to 200 | – | – | – | – | – | – | – | – | – | –
CCCCCCCC[C@@H]1N=C(N)N2CCCC2=C1C(=O)OCCCCNC(=N)N | 100 | 86 | 300 | 3.4 to 4.2 | 8 to 9.1 | 3.6 to 4.1 | 100 | 100 | 100 | – | – | – | –
CC[C@H]1C=CCC[C@@]2(C[C@@H]3CC[C@@H]4[C@H](C(=O)OCCCCCCCCCCCCCCCCCC(=O)N(CCCN)CCCC(N)=O)[C@]5(CCC[C@@H](C)O5)NC(=[N+]34)N2)O1 | 100 | 100 | 50 to 70 | – | – | – | – | – | – | 800 to 850 | 100 | – | –
CCCCCCCCC[C@@H]1N=C(N)N2CCCC2=C1C(=O)OCCCCNC(=N)N | 100 | 97 | 30 | – | – | – | – | – | – | – | – | – | –
CCCCCCC[C@@H]1N=C(N)N2CCCC2=C1C(=O)O | 96 | 61 | 6700 to 7700 | 9.9 | 3.8 to 7.1 | – | 100 | 100 | – | – | – | 9300 to 11000 | 100
CC[C@H]1C=CCC[C@@]2(C[C@@H]3CC[C@@H]4[C@H](C(=O)OCCCCCCCCCCCCCCCC(=O)O)[C@]5(CCCCO5)NC(=[N+]34)N2)O1 | 95 | 80 | 500 to 600 | – | – | – | – | – | – | – | – | – | –
CCCCCCCCCc1nc(N)[n+]2c(c1C(=O)OCCCCNC(=N)N)CCC2 | 98 | 89 | 100 | 3.4 to 3.5 | 3.6 to 5.4 | 3.4 to 3.9 | 100 | 100 | 100 | – | – | – | –
CCCCCCCCCc1cc2[n+](c(N)n1)CCC2 | 99 | 82 | 200 to 400 | 0.74 to 0.84 | 1.3 | 0.55 to 0.6 | 100 | 100 | 100 | – | – | 320 to 860 | 100
CCCCCCCCC[C@@H]1N=C(N)N2CCCC2=C1C(=O)O | 72 | 0 | – | – | – | – | – | – | – | – | – | – | –
CC[C@H]1C=CCC[C@@]2(C[C@@H]3CC[C@@H]4[C@H](C(=O)OCCCCCCCCCCCCCCCCC(=O)N(CCCN)CC(O)CCN)[C@]5(CCC[C@@H](C)O5)NC(=[N+]34)N2)O1 (stereo not given in full) | 100 | 96 | 5 to 20 | 0.02 to 0.05 | 0.01 to 0.03 | – | 100 | 100 | – | 200 | 100 | 40 to 70 | 100
CC[C@H]1C=CCC[C@@]2(C[C@@H]3CC[C@@H]4[C@H](C(=O)OCCCCCCCCCCCCCCCC(=O)N(CCCN)CC(O)CCN)[C@]5(CCC[C@@H](C)O5)NC(=[N+]34)N2)O1 (stereo not given in full) | 99 | 100 | 5 | 0.007 | 0.004 to 0.006 | – | 100 | 100 | – | 200 | 100 | 9 to 15 | 100
CC[C@H]1C=CCC[C@@]2(C[C@@H]3CC[C@@H]4[C@H](C(=O)OCCCCCCCCCCCCCCC(=O)N(CCCN)CC(O)CCN)[C@]5(CCC[C@@H](C)O5)NC(=[N+]34)N2)O1 (stereo not given in full) | 100 | 89 | 300 | 3.1 to 3.4 | 5 to 5.4 | 3.2 to 3.4 | 100 | 100 | 100 | – | – | – | –
